Experiment [1] concerns Syrian golden hamster. In words: Induction of reverse cholestrol transport in high fat diet-induced dyslipidemia Syrian Golden hamster model assessed as reduction in liver weight at 100 mg/kg, po administered for 1 week. The format is functional, organism-based. The settings on record: Mesocricetus auratus. Put shortly: (§1)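 Male Syrian Golden hamsters on 45% kCal HFD, dosed 100 mg/kg p.o. in 0.5% NaCMC for one week, 4 per group. Food intake and body weight recorded daily. At the end, animals were saline-perfused and liver and eWAT were excised and weighed. Paraffin sections stained with H&E and imaged at 20x.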

Experiment [2] relates to Syrian golden hamster. In words: Induction of reverse cholestrol transport in high fat diet-induced dyslipidemia Syrian Golden hamster model assessed as decrease in NPCL1 mRNA expression in liver at 100 mg/kg, po administered for 1 week by qRT-PCR analysis. It counts as functional, organism-based. To be noted: Mesocricetus auratus.
Experiment [3] concerns 3T3-L1. Description: Anti-adipogenic activity in mouse differentiated 3T3L1 cells assessed as inhibition of adipogenesis at 20 uM after 20 mins by Oil Red O staining based assay. The format is functional. Put shortly: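 3T3-L1 preadipocytes given 20 µM compound with differentiation media. Oil red O stain (20 min) extracted, absorbance at 492 nm measured against MDI+ control, n=3, mean ± SD, Student t test.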

The species named for experiment [4] is Homo sapiens. In words: Anti-adipogenic activity in human differentiated MSC assessed as reduction in lipid accumulation at 5 to 20 uM after 20 mins by Oil Red O staining based microscopic method. The format is functional. Put shortly:
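C3H10T1/2 or hMSC adipocytes differentiated alongside 5, 10 or 20 µM compound in differentiation media, stained with Oil red O. Images taken by bright-field microscopy at 10x and 20x, representative of three independent experiments.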

Experiment [5] is filed under the species Mus musculus. In words: Activation of Wnt3a/beta-catenin in mouse 3T3L1 cells assessed as down-regulation of CDK6 expression at 20 uM after 16 to 24 hrs by Western blot analysis. The format is cell-based. Put shortly:
(§2)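 3T3-L1 cells given MDI differentiation media (0.5 mM IBMX, 5 µg/ml insulin, 250 nM dexamethasone) with or without 20 µM compound. Proteins isolated at 16 and 24 h and probed by Western blot for CDK2, CDK4, CDK6, cyclin D1 and D3. Densitometry normalized to actin, n=3, mean ± SD, Student t test.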

The species entered for experiment [6] is Mus musculus. In words: Activation of Wnt3a/beta-catenin in mouse 3T3L1 cells assessed as down-regulation of CDK2 expression at 20 uM after 16 to 24 hrs by Western blot analysis. It counts as cell-based. Put shortly:
as §2

Experiment [7] is filed under the species Mus musculus. In words: Activation of Wnt3a/beta-catenin in differentiated mouse 3T3L1 cells assessed as down-regulation of PPARgamma mRNA expression at 20 uM by qRT-PCR analysis. Put shortly:
(§3)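 3T3-L1 cells differentiated with IBMX/dexamethasone/insulin media with or without 20 µM compound over the differentiation period. RNA extracted with TRIZOL, 500 ng reverse-transcribed to cDNA, then quantitative real-time PCR. Three independent experiments run in triplicate, mean ± SD, one-way ANOVA with Bonferroni posttest.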

For experiment [8], the species on record is Mus musculus. In words: Activation of Wnt3a/beta-catenin in mouse 3T3L1 cells assessed as down-regulation of C/EBPalpha mRNA expression at 20 uM by qRT-PCR analysis. The format is cell-based. The method in brief:
as §3

The subject of experiment [9] is 3T3-L1. In words: Induction of Wnt5b mRNA expression in mouse 3T3L1 cells at 20 uM by qRT-PCR analysis. The format is functional, cell-based. Put shortly:
(§4)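 3T3-L1 cells induced with MDI differentiation medium with or without 20 µM. RNA isolated with TRIzol and 500 ng reverse-transcribed to cDNA for real-time PCR. n=3 with triplicates, mean ± SD; one-way ANOVA with Bonferroni post-test.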

Experiment [10] has as its system 3T3-L1. Description: Induction of Wnt10a mRNA expression in mouse 3T3L1 cells at 20 uM by qRT-PCR analysis. The format is functional, cell-based. The method in brief:
as §4

For experiment [11], the species on record is Mus musculus. Description: Activation of Wnt3a/beta-catenin in mouse 3T3L1 cells assessed as induction of TCF1 expression at 20 uM after 16 to 24 hrs by Western blot analysis. The format is cell-based.
Experiment [12] is filed under the species Mus musculus. In words: Activation of Wnt3a/beta-catenin in mouse 3T3L1 cells assessed as down-regulation of PPARgamma expression at 20 uM after 2 to 6 days in presence of FH353 by Western blot analysis. It counts as cell-based.
In experiment [13] the test system is Syrian golden hamster. Description: Anti-dyslipidemic activity in high fat diet-induced dyslipidemia Syrian Golden hamster model assessed as decrease in serum AST levels at 100 mg/kg, po administered for 1 week followed by overnight fasting post last dose by clinical bio-analyzer analysis. It counts as functional, organism-based. The settings on record: Mesocricetus auratus. Put shortly:
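Male Syrian golden hamsters (8–10 wk, 100–120 g), 4 per group, given 45% kcal HFD for 4 days, then 100 mg/kg p.o. in 0.5% NaCMC daily for one week alongside HFD. Blood taken from retro-orbital plexus after overnight fast. TG, HDL, LDL, ALT, AST measured on a clinical bio-analyzer and NEFA by kit. Mean ± SEM, one-way ANOVA with Bonferroni.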

Experiment [14] has as its system Syrian golden hamster. Description: Induction of reverse cholestrol transport in high fat diet-induced dyslipidemia Syrian Golden hamster model assessed as increase in PPARalpha mRNA expression in liver at 100 mg/kg, po administered for 1 week by qRT-PCR analysis. To be noted: Mesocricetus auratus. The format is functional, organism-based.
Experiment [15] deals with Syrian golden hamster. In words: Induction of reverse cholestrol transport in high fat diet-induced dyslipidemia Syrian Golden hamster model assessed as increase in ABCA1 mRNA expression in eWAT at 100 mg/kg, po administered for 1 week by qRT-PCR analysis. The format is functional, organism-based. To be noted: Mesocricetus auratus.
Experiment [16] concerns Syrian golden hamster. In words: Induction of reverse cholestrol transport in high fat diet-induced dyslipidemia Syrian Golden hamster model assessed as reduction in adipocyte hypertrophy at 100 mg/kg, po administered for 1 week by H and E staining based assay. To be noted: Mesocricetus auratus. It counts as functional, organism-based. Put shortly: as §1
Experiment [17] relates to C3H 10T1/2. In words: Anti-adipogenic activity in mouse C3H10T1/2 cells assessed as reduction in lipid accumulation at early differentiation stage at 20 uM measured up to 3 days by Oil Red O absorbance method. It counts as functional, cell-based. The method in brief: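 3T3-L1 or C3H10T1/2 cells given 20 µM compound with differentiation media for different time periods. Oil red O stain extracted from accumulated lipid with isopropanol and absorbance read at 492 nm. n=3, mean ± SD, Student t test against MDI+ group.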

The subject of experiment [18] is 3T3-L1. In words: Anti-adipogenic activity in mouse 3T3L1 pre-adipocytes in differentiation media assessed as reduction in lipid accumulation at 20 uM after 20 mins in presence of beta-catenin/TCF complex inhibitor FH353 by Oil Red O staining based microscopic method. The format is functional, cell-based. Put shortly:
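3T3-L1 adipocytes given 20 µM compound with or without 10 µM FH353 in differentiation media, then Oil red O stained. Imaged at 20x and 40x, representative of three independent experiments.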

For experiment [19], the species on record is Mus musculus. Description: Activation of Wnt3a/beta-catenin in mouse 3T3L1 cells assessed as induction of TCF1 expression at 20 uM after 16 to 24 hrs in presence of beta-catenin/TCF complex inhibitor FH353 by Western blot analysis. It counts as cell-based. The method in brief:
(§5)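 Confluent 3T3-L1 cells given differentiation media (IBMX/insulin/dexamethasone) with 20 µM compound, with or without the β-catenin/TCF inhibitor FH353 (10 µM). Proteins isolated at 16 and 24 h and Western blotted after SDS-PAGE and nitrocellulose transfer. Blocking in 5% milk/TBS-T, primary antibody overnight at 4 °C, chemiluminescent detection, β-actin control, three independent experiments.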

Experiment [20] is filed under the species Mus musculus. Description: Activation of Wnt3a/beta-catenin in differentiated mouse 3T3L1 cells assessed as upregulation of phosphorylated beta-catenin expression at 20 uM after 16 to 24 hrs in presence of beta-catenin/TCF complex inhibitor FH353 by Western blot analysis. Put shortly: as §5

Molecules are shown by their SMILES. Activity calls are given as the source filed them. The calls are words filed in the database; no cut-off is given here.

Regarding `Cc1ccc(S(=O)(=O)N(Cc2cn(Cc3cccc(F)c3F)nn2)Cc2cn(S(=O)(=O)c3ccc(C)cc3)c3ccccc23)cc1`, the outcome in experiment [1], in experiment [2], in experiment [4], in experiment [5], in [6] and in [7] was Active. Also, the outcome in experiment [8], in [11], in experiment [13], in experiment [14], in experiment [15] and in experiment [16] was Active. In addition, in experiment [17], the outcome was Active. For the same compound, in experiment [3], the inhibition at 20 µM amounted to 71.5%. In addition, the result in [9], in [10], in experiment [12], in experiment [18], in experiment [19] and in experiment [20] was inactive.

The values are drawn from ChEMBL document CHEMBL4138193, “Novel indole and triazole based hybrid molecules exhibit potent anti-adipogenic and antidyslipidemic activity by activating Wnt3a/β-catenin pathway” (Eur J Med Chem, 2018).
